Test results: ChEMBL document CHEMBL2062469, “1-(2-Mercaptobenzenesulfonyl)-3-hydroxyguanidines--novel potent antiproliferatives, synthesis and in vitro biological activity” (2012)
Blank lines part the entries; values can stand above or below the compound they belong to.

How the values were obtained:
Type in all cases: functional
[1] = system: MCF7; test: Cytostatic activity against human MCF7 cells
Outline: (§1)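 NCI-60 human tumor cell line screen run by the US National Cancer Institute under the NIH Developmental Therapeutics Program protocol. A single-dose prescreen at 10 µM came first. Selected compounds then went into the 5-dose assay. Cytostatic activity is reported as GI50 (µM).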

[2] = system: SF-295; test: Cytostatic activity against human SF295 cells; outline: as §1
[3] = system: NCI-H460; test: Cytostatic activity against human NCI-H460 cells; outline: as §1
[4] = system: BT-549; test: Cytostatic activity against human BT549 cells; outline: as §1
[5] = Cytostatic activity against human […] cells; outline: as §1
[6] = system: KM12; test: Cytostatic activity against human KM12 cells; outline: as §1
[7] = system: T47D; test: Cytostatic activity against human T47D cells
Outline: (§2)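 Human tumour cell lines from the NCI-60 panel, tested at the US National Cancer Institute under the NIH Developmental Therapeutics Program protocol. A single-dose prescreen at 10 µM came first. Selected compounds then went to a 5-dose assay, which gave GI50 and TGI values in µM.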

[8] = system: OVCAR-5; test: Cytostatic activity against human OVCAR5 cells; outline: as §1
[9] = system: SR; test: Cytostatic activity against human SR cells; outline: as §2
[10] = system: CCRF-CEM; test: Cytostatic activity against human CCRF-CEM cells; outline: as §1
[11] = system: MDA-MB-468; test: Cytostatic activity against human MDA-MB-468 cells; outline: as §1
[12] = system: CAKI-1; test: Cytostatic activity against human Caki1 cells; outline: as §1
[13] = system: SK-MEL-5; test: Cytostatic activity against human SK-MEL-5 cells; outline: as §1
[14] = system: HCC 2998; test: Cytostatic activity against human HCC2998 cells; outline: as §1
[15] = system: MDA-MB-231; test: Cytostatic activity against human MDA-MB-231/ATCC cells; outline: as §1
[16] = system: OVCAR-3; test: Cytostatic activity against human OVCAR3 cells; outline: as §1
[17] = system: UACC-62; test: Cytostatic activity against human UACC62 cells; outline: as §2
[18] = system: MDA-MB-435; test: Cytostatic activity against human MDA-MB-435 cells; outline: as §1
[19] = system: SN12C; test: Cytostatic activity against human SN12C cells; outline: as §1
[20] = system: PC-3; test: Cytostatic activity against human PC3 cells; outline: as §1
[21] = system: SF-539; test: Cytostatic activity against human SF539 cells; outline: as §1
[22] = system: RXF 393; test: Cytostatic activity against human RXF393 cells; outline: as §1
[23] = system: HCT-116; test: Cytostatic activity against human HCT116 cells; outline: as §1
[24] = system: SW-620; test: Cytostatic activity against human SW620 cells; outline: as §2
[25] = system: UO-31; test: Cytostatic activity against human UO31 cells; outline: as §2
[26] = system: COLO 205; test: Cytostatic activity against human COLO205 cells; outline: as §1
[27] = system: SNB-19; test: Cytostatic activity against human SNB19 cells; outline: as §1
[28] = system: LOX IMVI; test: Cytostatic activity against human LOXIMVI cells; outline: as §1
[29] = system: OVCAR-8; test: Cytostatic activity against human OVCAR8 cells; outline: as §1
[30] = system: NCI-H23; test: Cytostatic activity against human NCI-H23 cells; outline: as §1
[31] = system: M14; test: Cytostatic activity against human M14 cells; outline: as §1
[32] = system: NCI/ADR-RES; test: Cytostatic activity against human NCI-ADR-RES cells; outline: as §1
[33] = system: SK-MEL-2; test: Cytostatic activity against human SK-MEL-2 cells; outline: as §1
[34] = system: Hs-578T; test: Cytostatic activity against human Hs 578T cells; outline: as §1
[35] = system: A498; test: Cytostatic activity against human A498 cells; outline: as §1
[36] = system: HCT-15; test: Cytostatic activity against human HCT15 cells; outline: as §1
[37] = system: U-251; test: Cytostatic activity against human U251 cells; outline: as §2
[38] = system: SNB-75; test: Cytostatic activity against human SNB75 cells; outline: as §2
[39] = system: SK-OV-3; test: Cytostatic activity against human SKOV3 cells; outline: as §1
[40] = system: HT-29; test: Cytostatic activity against human HT-29 cells; outline: as §1
[41] = system: 786-0; test: Cytostatic activity against human 786-0 cells; outline: as §1
[42] = system: HOP-92; test: Cytostatic activity against human HOP92 cells; outline: as §1
[43] = system: SF-268; test: Cytostatic activity against human SF268 cells; outline: as §1
[44] = system: Malme-3M; test: Cytostatic activity against human MALME-3M cells; outline: as §1
[45] = system: UACC-257; test: Cytostatic activity against human UACC257 cells; outline: as §2
[46] = system: OVCAR-4; test: Cytostatic activity against human OVCAR4 cells; outline: as §1
[47] = system: MOLT-4; test: Cytostatic activity against human MOLT4 cells; outline: as §1
[48] = system: K562; test: Cytostatic activity against human K562 cells; outline: as §1
[49] = system: NCI-H522; test: Cytostatic activity against human NCI-H522 cells; outline: as §1
[50] = system: EKVX; test: Cytostatic activity against human EKVX cells; outline: as §1
[51] = system: SK-MEL-28; test: Cytostatic activity against human SK-MEL-28 cells; outline: as §1
[52] = system: NCI-H226; test: Cytostatic activity against human NCI-H226 cells; outline: as §1
[53] = system: NCI-H322M; test: Cytostatic activity against human NCI-H322M cells; outline: as §1
[54] = system: IGROV-1; test: Cytostatic activity against human IGROV1 cells; outline: as §1
[55] = system: HOP-62; test: Cytostatic activity against human HOP62 cells; outline: as §1
[56] = system: DU-145; test: Cytostatic activity against human DU145 cells; outline: as §1
[57] = system: ACHN; test: Cytostatic activity against human ACHN cells; outline: as §1

Structure (SMILES): N=C(NO)NS(=O)(=O)c1cc(-c2nc(-c3ccc(Cl)cc3)no2)c(Cl)cc1SCc1ccc2c(c1)OCO2
GI50 [3]: 2140 nM
GI50 [16]: 1700 nM
GI50 [17]: 1700 nM
GI50 [25]: 1910 nM
GI50 [31]: 1860 nM
GI50 [34]: 2690 nM
GI50 [38]: 1740 nM
GI50 [40]: 1820 nM
GI50 [43]: 1820 nM
GI50 [44]: 2630 nM
GI50 [45]: 1910 nM
GI50 [49]: 1020 nM
GI50 [54]: 2140 nM

Structure (SMILES): N=C(NO)NS(=O)(=O)c1cc(-c2nc(-c3ccc(Cl)cc3)cs2)c(Cl)cc1SCc1ccc2c(c1)OCO2
GI50 [15]: 12.6 µM
GI50 [17]: 7760 nM
GI50 [18]: 3890 nM
GI50 [37]: 11.2 µM
GI50 [43]: 6460 nM
GI50 [54]: 25100 nM

Structure (SMILES): COc1cc(CSc2cc(Cl)c(-c3nnc(-c4ccc(Cl)cc4)s3)cc2S(=O)(=O)NC(=N)NO)cc(OC)c1OC
GI50 [3]: 34700 nM
GI50 [16]: 10200 nM
GI50 [17]: 16200 nM
GI50 [25]: 44700 nM
GI50 [31]: 40700 nM
GI50 [34]: 8130 nM
GI50 [38]: 25700 nM
GI50 [40]: 6760 nM
GI50 [43]: 9550 nM
GI50 [44]: 97700 nM
GI50 [45]: 26300 nM
GI50 [49]: 8910 nM
GI50 [54]: 58900 nM

Second part, led by results:

GI50 [1]: 1450 nM
GI50 [3]: 1940 nM
GI50 [4]: 2450 nM
GI50 [7]: 1700 nM
GI50 [8]: 2070 nM
GI50 [10]: 1910 nM
GI50 [11]: 1560 nM
GI50 [13]: 1480 nM
GI50 [14]: 2010 nM
GI50 [15]: 2.03 µM
GI50 [16]: 1690 nM
GI50 [18]: 1510 nM
GI50 [20]: 1790 nM
GI50 [23]: 1670 nM
GI50 [24]: 1680 nM
GI50 [26]: 1860 nM
GI50 [29]: 1720 nM
GI50 [30]: 1860 nM
GI50 [33]: 1960 nM
GI50 [36]: 1790 nM
GI50 [37]: 1.36 µM
GI50 [39]: 2200 nM
GI50 [40]: 1900 nM
GI50 [41]: 2750 nM
GI50 [46]: 1600 nM
GI50 [47]: 1450 nM
GI50 [48]: 1870 nM
GI50 [49]: 1320 nM
GI50 [51]: 1710 nM
GI50 [52]: 2230 nM
GI50 [53]: 3.48 µM
GI50 [56]: 1710 nM
GI50 [57]: 2020 nM
Structure (SMILES): N=C(NO)NS(=O)(=O)c1cc(-c2nc(-c3ccccc3)no2)c(Cl)cc1SCc1ccccc1
TGI [1]: 2970 nM
GI50 [2]: 2050 nM
TGI [2]: 5.79 µM
TGI [3]: 3.95 µM
TGI [4]: 5.23 µM
GI50 [5]: 2340 nM
TGI [5]: 9.03 µM
GI50 [6]: 1770 nM
TGI [6]: 3.55 µM
TGI [7]: 3.48 µM
TGI [8]: 5.31 µM
GI50 [9]: 1430 nM
TGI [9]: 5.88 µM
TGI [10]: 5.3 µM
TGI [11]: 3.04 µM
GI50 [12]: 1670 nM
TGI [12]: 3.65 µM
TGI [13]: 2860 nM
TGI [14]: 4.03 µM
TGI [15]: 5.24 µM
TGI [16]: 3.12 µM
GI50 [17]: 1840 nM
TGI [17]: 3.83 µM
TGI [18]: 3.08 µM
GI50 [19]: 1530 nM
TGI [19]: 3.27 µM
TGI [20]: 3.88 µM
GI50 [21]: 2720 nM
TGI [21]: 6.44 µM
GI50 [22]: 1520 nM
TGI [22]: 2970 nM
TGI [23]: 3.32 µM
TGI [24]: 3.21 µM
GI50 [25]: 1400 nM
TGI [25]: 7.64 µM
TGI [26]: 3.39 µM
GI50 [27]: 3.56 µM
TGI [27]: 18.7 µM
GI50 [28]: 1630 nM
TGI [28]: 4.09 µM
TGI [29]: 3.82 µM
TGI [30]: 4.36 µM
GI50 [31]: 2150 nM
TGI [31]: 4.39 µM
GI50 [32]: 2060 nM
TGI [32]: 5.05 µM
TGI [33]: 4.03 µM
GI50 [34]: 2550 nM
TGI [34]: 6.36 µM
GI50 [35]: 2570 nM
TGI [35]: 7.85 µM
TGI [36]: 3.83 µM
TGI [37]: 2840 nM
GI50 [38]: 1220 nM
TGI [38]: 3.94 µM
TGI [39]: 4.55 µM
TGI [40]: 3.49 µM
TGI [41]: 7.06 µM
GI50 [42]: 1990 nM
TGI [42]: 9.01 µM
GI50 [43]: 1740 nM
TGI [43]: 3.95 µM
GI50 [44]: 1800 nM
TGI [44]: 7.42 µM
GI50 [45]: 1680 nM
TGI [45]: 3.53 µM
TGI [46]: 4.06 µM
TGI [47]: 3.74 µM
TGI [48]: 4.74 µM
TGI [49]: 2970 nM
GI50 [50]: 1360 nM
TGI [50]: 2710 nM
TGI [51]: 3.46 µM
TGI [52]: 4.8 µM
TGI [53]: 16.2 µM
GI50 [54]: 2380 nM
TGI [54]: 7.53 µM
GI50 [55]: 2230 nM
TGI [55]: 5.12 µM
TGI [56]: 3.17 µM
TGI [57]: 3.9 µM

GI50 [3]: 2040 nM
GI50 [16]: 1700 nM
GI50 [40]: 2000 nM
GI50 [49]: 1290 nM
Structure (SMILES): N=C(NO)NS(=O)(=O)c1cc(-c2nc(-c3ccccc3)no2)c(Cl)cc1SCc1ccc2c(c1)OCO2
GI50 [17]: 1820 nM
GI50 [25]: 1660 nM
GI50 [31]: 1910 nM
GI50 [34]: 2630 nM
GI50 [38]: 1550 nM
GI50 [43]: 1910 nM
GI50 [44]: 2190 nM
GI50 [45]: 2000 nM
GI50 [54]: 2570 nM
